# Assay results from PubChem BioAssay.
# Active and inactive are the calls of the source.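 How the source made its calls, unless noted: active means potentiation averaged over duplicate wells exceeding buffer-only control mean by more than 3 SD; inactive means the rest.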
# How the values were obtained:
# [1] = nonspecific flux increase, KCNQ1-free cells – parental CHO cells, counter-screen for KCNQ1 potentiator project (AID 493006;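 active means duplicate-averaged activation above buffer control mean plus 5 SD of those controls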); conditions: parental CHO-K1 cells, FluxOR thallium flux, at 10 µM; hits give high values
# Method in brief: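 Test system: parental CHO-K1 cells, FluxOR dye-loaded / Probe or stimulus: potassium plus thallium depolarizing stimulus, 5x stock 12.5 mM K2SO4, Tl2SO4 / Timing: overnight 37 °C plating, 90 min dye, 20 min dark compound / Measured by: kinetic thallium-flux fluorescence / Read-out: max-minus-min fluorescence over baseline, percent of buffer-to-R-L3 span / Benchmarks: buffer and R-L3 controls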
# [2] = biological target: Potassium voltage-gated channel subfamily KQT member 1 (Homo sapiens) (UniProt P51787); assay: enhancement of KCNQ1 channel thallium flux – FluxOR thallium flux, CHO cells, duplicates, confirmation (AID 493007); conditions: KCNQ1 cell line, FluxOR thallium flux fluorescence, at 10 µM; hits give high values, % of reference activator effect, buffer zero;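 on outcome: cells depolarized by a potassium plus thallium sulfate stimulus after compound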;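 on potentiation: 0% = buffer-only wells and 100% = R-L3 activator control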
# Sequence of Potassium voltage-gated channel subfamily KQT member 1 (Homo sapiens) (P51787 whole entry, looked up): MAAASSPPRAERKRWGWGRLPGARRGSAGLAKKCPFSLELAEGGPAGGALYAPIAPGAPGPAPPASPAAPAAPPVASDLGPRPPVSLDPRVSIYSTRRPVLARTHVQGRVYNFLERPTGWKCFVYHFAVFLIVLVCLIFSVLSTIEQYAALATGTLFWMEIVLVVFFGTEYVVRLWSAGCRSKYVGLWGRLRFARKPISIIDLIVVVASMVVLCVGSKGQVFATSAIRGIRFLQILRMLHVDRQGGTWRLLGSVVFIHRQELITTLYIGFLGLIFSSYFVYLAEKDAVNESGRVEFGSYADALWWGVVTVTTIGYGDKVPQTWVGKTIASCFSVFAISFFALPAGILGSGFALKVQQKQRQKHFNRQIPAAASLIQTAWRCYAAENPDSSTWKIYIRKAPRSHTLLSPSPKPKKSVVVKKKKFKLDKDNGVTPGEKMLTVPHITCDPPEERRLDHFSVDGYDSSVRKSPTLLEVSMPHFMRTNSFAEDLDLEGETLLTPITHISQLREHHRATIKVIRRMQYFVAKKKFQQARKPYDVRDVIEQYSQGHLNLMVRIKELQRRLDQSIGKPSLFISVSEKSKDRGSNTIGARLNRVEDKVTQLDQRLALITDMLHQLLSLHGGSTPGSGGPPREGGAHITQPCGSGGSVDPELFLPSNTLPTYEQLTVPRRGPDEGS
# Method in brief: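 Assay system: CHO cells carrying KCNQ1 | Controls: Buffer and R-L3 controls | Schedule: FluxOR dye loading 90 min, compound exposure 20 min, room temperature | Read-out: Baseline-normalized fluorescence change, percent of buffer-to-R-L3 range | Replicates: Each compound tested in duplicate | Technique: Kinetic thallium influx fluorescence with FluxOR dye, 10 s baseline, 110 s post-stimulus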
# [3] = biological target: Potassium voltage-gated channel subfamily KQT member 2 (Rattus norvegicus) (UniProt O88943); assay: KCNQ2 thallium flux enhancement – KCNQ2-CHO-K1 cells, selectivity assay for KCNQ1 potentiator project (AID 493009;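 active means mean duplicate potentiation above the buffer control mean plus 5 SD of buffer wells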;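 further: assay conditions were tuned for KCNQ1 rather than KCNQ2 modulators; signal is max minus min fluorescence divided by baseline after thallium stimulus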); conditions: FluxOR thallium flux fluorescence, at 10 µM; hits give high values, scaled: buffer 0, activator control 100
# Sequence of Potassium voltage-gated channel subfamily KQT member 2 (Rattus norvegicus) (O88943 whole entry, looked up): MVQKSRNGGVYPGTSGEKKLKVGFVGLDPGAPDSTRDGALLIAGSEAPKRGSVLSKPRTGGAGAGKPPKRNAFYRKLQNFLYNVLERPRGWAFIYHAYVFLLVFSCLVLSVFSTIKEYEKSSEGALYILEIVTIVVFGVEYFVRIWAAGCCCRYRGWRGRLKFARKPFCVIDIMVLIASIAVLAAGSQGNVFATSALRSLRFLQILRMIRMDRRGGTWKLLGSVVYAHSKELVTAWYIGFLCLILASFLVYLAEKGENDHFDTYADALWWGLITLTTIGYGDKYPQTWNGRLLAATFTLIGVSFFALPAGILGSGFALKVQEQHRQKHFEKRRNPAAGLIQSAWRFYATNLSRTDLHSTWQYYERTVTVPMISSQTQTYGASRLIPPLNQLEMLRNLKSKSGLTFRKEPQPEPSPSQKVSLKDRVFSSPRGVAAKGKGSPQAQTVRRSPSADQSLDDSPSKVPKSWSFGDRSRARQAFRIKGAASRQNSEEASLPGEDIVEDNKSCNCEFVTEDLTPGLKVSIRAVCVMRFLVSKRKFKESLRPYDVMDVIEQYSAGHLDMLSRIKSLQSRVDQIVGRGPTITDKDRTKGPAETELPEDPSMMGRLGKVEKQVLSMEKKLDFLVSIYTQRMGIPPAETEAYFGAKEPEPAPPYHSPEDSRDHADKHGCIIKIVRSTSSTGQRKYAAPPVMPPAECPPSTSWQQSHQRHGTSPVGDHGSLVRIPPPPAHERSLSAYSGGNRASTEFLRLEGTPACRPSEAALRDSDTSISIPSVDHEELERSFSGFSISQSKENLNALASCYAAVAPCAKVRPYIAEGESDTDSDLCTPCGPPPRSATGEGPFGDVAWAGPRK
# [4] = biological target: Potassium voltage-gated channel subfamily KQT member 1 (Homo sapiens) (UniProt P51787); assay: KCNQ1 activators by electrophysiology – IonWorks patch clamp, KCNQ1-CHO cells, orthogonal assay for KCNQ1 potentiator project, confirmation (AID 493184;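 active means current rise at least 3 SD above the untreated control mean in each of two repeat wells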); conditions: automated patch clamp current, at 10 µM; hits give high values
# Method in brief: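 Material: KCNQ1-expressing CHO cells; doses: 10 µM final, single point; probe or stimulus: voltage step from -90 mV holding to +40 mV, 2,000 ms; signal: automated voltage clamp, amphotericin B perforated patch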
SMILES,outcome [1],outcome [2],outcome [3],outcome [4],activation [1],potentiation [2],potentiation [3]
O=C(CC1(O)C(=O)N(C/C=C/c2ccccc2)c2ccccc21)c1ccccn1 (stereo not given),inactive,inactive,inactive,inactive,–,–,–
CCn1nc(C)c(CNC(=O)C2CCC(=O)N(Cc3cccc(F)c3)C2)c1C (stereo not given),inactive,inactive,inactive,inactive,–,–,–
CCOC(=O)Cn1c2ccccc2c2nc3ccccc3nc21,inactive,inactive,inactive,inactive,–,–,–
O=c1c2ccc(Cl)cc2nc(-c2cccc(C(F)(F)F)c2)n1O,–,–,–,inactive,722% (active),230% (active),756% (active)
N=c1ccn(CC(=O)c2ccc(-c3ccccc3)cc2)cc1,inactive,inactive,inactive,inactive,–,–,–
Cc1cc(Cl)ccc1OCC(=O)NNC(=O)C1CCCO1 (stereo not given),inactive,inactive,inactive,inactive,–,–,–
O=c1[nH]cc(-c2ccccc2)c(=O)[nH]1,inactive,inactive,inactive,inactive,–,–,–
COCCCNc1nc2ccccc2nc1NS(=O)(=O)c1cccs1,inactive,inactive,inactive,inactive,–,–,–
Cc1ccc(/C=C/C(=O)c2ccccc(=O)c2O)c(C)c1,–,–,–,inactive,244% (active),118% (active),280% (active)
CCOC(=O)c1ccc(Oc2nc(NC(C)(C)C)nc(N(C)C)n2)cc1,inactive,inactive,inactive,inactive,–,–,–
CC(C)NC(=O)C1(S(=O)(=O)c2ccccc2)CC=CC1,inactive,inactive,inactive,inactive,–,–,–
CCC1CCCCN1C(=S)NC(=O)c1cccc([N+](=O)[O-])c1 (stereo not given),–,–,–,inactive,232% (active),57% (active),284% (active)
CC1CCCC(NC(=S)NC(=O)c2ccccc2Br)C1C (stereo not given),inactive,–,inactive,inactive,–,29.5% (active),–
CCn1ncc(Cl)c1C(=O)NC(=S)Nc1ccccc1Br,–,–,–,inactive,272% (active),200% (active),340% (active)
O=C(CSc1nnc(SCc2cccc3ccccc23)s1)c1ccc2c(c1)OCO2,–,inactive,inactive,inactive,163% (active),–,–
COc1cccc2sc(Nc3nnc(-c4ccccc4Cl)o3)nc12,inactive,–,inactive,inactive,–,112% (active),–
CCN(c1ccccc1)S(=O)(=O)c1ccc(OC)c(NC(=O)COc2ccc(C(C)=O)cc2)c1,inactive,inactive,inactive,inactive,–,–,–
CCCCn1c(-c2csc3c2CCC(C)C3)n[nH]c1=S (stereo not given),–,–,–,inactive,145% (active),75.5% (active),150% (active)
O=C(NC(=S)Nc1nc2ccc(F)cc2s1)c1ccco1,–,–,–,inactive,282% (active),132% (active),331% (active)
CCOC(=O)c1c(-c2ccc(C)o2)csc1NC(=S)NC(=O)N(C)C,–,–,–,inactive,266% (active),171% (active),314% (active)
Cc1ccccc1C(=O)NNC(=O)C(=O)Nc1cccc(Cl)c1C,–,–,–,inactive,346% (active),168% (active),406% (active)
Cn1ncc2c(O/N=C(\N)c3ccc(C(F)(F)F)cc3)ncnc21,inactive,inactive,inactive,inactive,–,–,–
O=C(CN1C(=O)COc2ccccc21)N(Cc1cccnc1)Cc1cccc(F)c1,inactive,inactive,inactive,inactive,–,–,–
CCN(CC)c1ccc(/C=N/Nc2nc3ccccc3[nH]2)c(O)c1,inactive,inactive,inactive,inactive,–,–,–
C=CCOc1ccc(/C=C2\SC(=S)N(NS(=O)(=O)c3ccc(C)cc3)C2=O)cc1,–,–,–,inactive,447% (active),444% (active),852% (active)
COc1ccccc1NC(=O)Cn1cnc2c(oc3nc4c(cc32)CCCC4)c1=O,inactive,inactive,inactive,inactive,–,–,–
CN1CCN(C=Nc2nc3ccccc3nc2N2CCCC2)CC1,inactive,inactive,inactive,inactive,–,–,–
Cc1noc(C)c1COc1ccc(CC(=O)NCc2ccccc2)cc1,inactive,inactive,inactive,inactive,–,–,–
COc1cc(-c2nnc(COC(=O)c3cccn3C)o2)cc(OC)c1OC,inactive,inactive,inactive,inactive,–,–,–
COc1cnc(-c2ccccn2)nc1Oc1ccccc1Cl,inactive,inactive,inactive,inactive,–,–,–
